Active and inactive are the calls of the source. No cut-off for these calls is given here. Bounds are passed on as bounds.

Test [1] deals with T1, Alkaline ceramidase 3 (Mus musculus) (UniProt Q9D099).
T1 sequence (whole entry): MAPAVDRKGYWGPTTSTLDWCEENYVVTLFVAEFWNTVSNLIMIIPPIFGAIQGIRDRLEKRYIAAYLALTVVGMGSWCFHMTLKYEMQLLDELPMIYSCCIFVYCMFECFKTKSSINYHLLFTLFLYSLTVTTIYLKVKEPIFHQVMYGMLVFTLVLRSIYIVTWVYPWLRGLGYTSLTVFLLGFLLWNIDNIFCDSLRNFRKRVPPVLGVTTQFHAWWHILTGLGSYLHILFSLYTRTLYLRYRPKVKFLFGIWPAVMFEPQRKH
In words: Inhibition of ACER3 in ASAH2-null mouse intact embryonic fibroblast using RBM14C16 fluorogenic substrate measured at pH 9 for 3 hrs by fluorescence spectrophotometry. As to conditions: MEF. In short, it runs like this:
(§1)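 Intact MEF (ASAH2-null or wild type) seeded at 2x10^4 cells/well 24 h before the assay. Then given RBM14C16 (10 μM) plus a range of compound concentrations, added together, in DMEM 10% FBS for 3 h at 37 °C. Stopped with MeOH, oxidized with NaIO4 at pH 10.6, umbelliferone fluorescence read at 355/460 nm. Normalized to SRB protein; three experiments in triplicate.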

Test [2] deals with Neutral ceramidase (Mus musculus) (UniProt Q9JHE3). The test is described as follows: Inhibition of ASAH2 in wild type mouse intact embryonic fibroblast using RBM14C16 fluorogenic substrate measured at pH 7.5 incubated for 3 hrs by fluorescence spectrophotometry. As to conditions: MEF. The method in brief: as §1
Neutral ceramidase (Mus musculus), sequence (Q9JHE3 whole entry): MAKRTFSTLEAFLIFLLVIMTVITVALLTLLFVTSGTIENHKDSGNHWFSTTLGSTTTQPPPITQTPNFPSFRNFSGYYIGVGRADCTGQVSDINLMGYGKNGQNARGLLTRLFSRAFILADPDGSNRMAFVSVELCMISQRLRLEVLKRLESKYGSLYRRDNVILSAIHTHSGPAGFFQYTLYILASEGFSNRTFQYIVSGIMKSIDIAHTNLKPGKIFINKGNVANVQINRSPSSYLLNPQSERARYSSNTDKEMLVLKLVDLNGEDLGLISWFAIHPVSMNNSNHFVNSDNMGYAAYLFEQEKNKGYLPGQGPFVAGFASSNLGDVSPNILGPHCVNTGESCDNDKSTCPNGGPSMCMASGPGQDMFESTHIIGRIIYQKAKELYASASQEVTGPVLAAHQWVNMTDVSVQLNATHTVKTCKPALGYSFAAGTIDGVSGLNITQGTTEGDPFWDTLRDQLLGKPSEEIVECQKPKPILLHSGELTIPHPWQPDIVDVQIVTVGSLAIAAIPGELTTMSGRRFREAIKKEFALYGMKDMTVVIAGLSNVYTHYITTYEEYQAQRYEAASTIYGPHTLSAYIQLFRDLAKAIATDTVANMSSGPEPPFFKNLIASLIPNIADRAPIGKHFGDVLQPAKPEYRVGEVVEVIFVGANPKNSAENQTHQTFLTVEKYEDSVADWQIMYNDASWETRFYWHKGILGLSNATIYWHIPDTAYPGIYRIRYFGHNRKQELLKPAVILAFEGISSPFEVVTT
The target of test [3] is T2, Neutral ceramidase (Homo sapiens, UniProt Q9NR71). The test is described as follows: Inhibition of human ASAH2 recombinant enzyme using RBM14C16 fluorogenic substrate measured at 5 uM at pH 7.5 by fluorescence spectrophotometry.
T2 sequence (Q9NR71 whole entry): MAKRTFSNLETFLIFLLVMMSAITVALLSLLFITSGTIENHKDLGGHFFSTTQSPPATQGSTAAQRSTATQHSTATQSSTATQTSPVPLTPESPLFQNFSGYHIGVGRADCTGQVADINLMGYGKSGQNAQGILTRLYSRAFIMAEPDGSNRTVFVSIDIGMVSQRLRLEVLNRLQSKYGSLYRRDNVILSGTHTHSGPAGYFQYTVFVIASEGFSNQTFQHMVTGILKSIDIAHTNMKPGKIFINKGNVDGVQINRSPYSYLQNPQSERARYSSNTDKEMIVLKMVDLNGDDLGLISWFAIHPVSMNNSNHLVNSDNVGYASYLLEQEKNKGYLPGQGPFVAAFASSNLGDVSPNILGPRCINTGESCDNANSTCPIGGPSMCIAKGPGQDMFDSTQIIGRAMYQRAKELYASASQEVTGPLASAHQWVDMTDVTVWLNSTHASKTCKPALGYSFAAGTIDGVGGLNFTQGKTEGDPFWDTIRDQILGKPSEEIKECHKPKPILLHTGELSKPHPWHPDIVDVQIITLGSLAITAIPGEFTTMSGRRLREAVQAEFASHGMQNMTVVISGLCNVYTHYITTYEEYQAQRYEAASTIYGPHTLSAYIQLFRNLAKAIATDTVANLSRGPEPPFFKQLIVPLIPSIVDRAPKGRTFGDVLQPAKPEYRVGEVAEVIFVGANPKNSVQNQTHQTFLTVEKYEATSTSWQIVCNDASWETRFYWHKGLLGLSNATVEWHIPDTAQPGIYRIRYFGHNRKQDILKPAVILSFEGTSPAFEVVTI
Test [4] concerns the target T2, Neutral ceramidase. In words: Inhibition of human ASAH2 transiently over expressed in human HT-29 cell lysate using RBM14C24 fluorogenic substrate measured at pH 7.4 by fluorescence spectrophotometry.
In test [5] the target is T3, Acid ceramidase (Homo sapiens) (UniProt Q13510).
T3 sequence (whole entry): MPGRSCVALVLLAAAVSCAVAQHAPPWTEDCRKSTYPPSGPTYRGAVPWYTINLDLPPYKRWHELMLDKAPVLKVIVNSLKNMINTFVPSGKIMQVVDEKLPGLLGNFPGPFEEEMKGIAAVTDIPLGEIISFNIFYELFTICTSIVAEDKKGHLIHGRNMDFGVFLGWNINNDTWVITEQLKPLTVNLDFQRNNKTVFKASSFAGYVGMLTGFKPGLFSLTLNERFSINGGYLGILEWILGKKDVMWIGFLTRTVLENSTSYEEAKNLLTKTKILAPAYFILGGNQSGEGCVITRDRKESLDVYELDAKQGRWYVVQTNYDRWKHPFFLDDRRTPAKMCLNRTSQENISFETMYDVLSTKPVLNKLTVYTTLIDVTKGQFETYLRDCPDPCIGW
The test is described as follows: (§2) Inhibition of human ASAH1 stably over expressed in human intact A-375 cells using RBM14C12 fluorogenic substrate measured at pH 4.5 by fluorescence spectrophotometry. It is filed as cell-based. As to conditions: time 3.0 hrs. In short, it runs like this:
(§3)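 A375 cells with doxycycline-inducible AC, induced with 1 μg/mL doxycycline for 24 h. Intact cells (2x10^4/well) given RBM14C12 (10 μM) plus compounds in a range of concentrations in DMEM 10% FBS for 3 h at 37 °C. NaIO4 oxidation at pH 10.6, fluorescence at 355/460 nm, normalized to SRB protein. Three experiments in triplicate.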

In test [6] the target is T2, Neutral ceramidase. The test is described as follows: Non-competitive inhibition of recombinant ASAH2 stably over expressed in human A-375 cell lysate using RBM14C24 as substrate. It is filed as subcellular.
Test [7] concerns the target T2, Neutral ceramidase. In words: Inhibition of human ASAH2 recombinant enzyme using RBM14C16 fluorogenic substrate measured at 20:1 substrate to compound molar ratio at pH 7.5 by fluorescence spectrophotometry.
For test [8], the target named is T3, Acid ceramidase (Homo sapiens). The test is described as follows: Inhibition of human ASAH1 stably over expressed in human A-375 cell lysate using RBM14C12 fluorogenic substrate measured at 40 uM at pH 4.5 by fluorescence spectrophotometry. The class given is subcellular. The method in brief: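 Lysate of doxycycline-induced AC-overexpressing A375 cells (25 μg) in 25 mM sodium acetate pH 4.5, with RBM14C12 (10 μM) and a range of compound concentrations, 3 h at 37 °C. NaIO4/glycine-NaOH pH 10.6 development, fluorescence at 355/460 nm. Mean ± SEM from three to four experiments in triplicate.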

Test [9] has the same target. In words: Inhibition of human ASAH1 stably over expressed in human A-375 cell lysate using RBM14C12 fluorogenic substrate measured at 1:1 compound to substrate molar ratio at pH 4.5 by fluorescence spectrophotometry. The class given is subcellular.
For test [10], the target named is T2, Neutral ceramidase. The test is described as follows: Inhibition of human ASAH2 stably over expressed in human A-375 cell lysate using RBM14C24 fluorogenic substrate measured at 20 uM at pH 7.5 by fluorescence spectrophotometry. It is filed as subcellular.
Test [11] deals with T2, Neutral ceramidase. The test is described as follows: Inhibition of human ASAH2 transiently over expressed in human HT29 cell lysate using RBM14C24 fluorogenic substrate measured at >40 uM at pH 7.4 by fluorescence spectrophotometry. As to conditions: HT-29, dose microM >40.
Test [12] addresses T1, Alkaline ceramidase 3 (Mus musculus). The test is described as follows: Inhibition of ACER3 in ASAH2-null intact mouse embryonic fibroblast cell assessed as reduction in sphingomyelin level incubated for 3 hrs by LC-MS analysis. As to conditions: MEF. In short, it runs like this:
(§4)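 ASAH2-null MEF seeded at 0.2x10^6 cells/mL, grown 24 h, then given 50 μM compound or vehicle in DMEM 10% FBS for 3 h. Cells washed with PBS, lipids extracted and quantified by LC/MS. Mean ± SD from two experiments with triplicates; unpaired two-tailed t-test versus vehicle.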

In the next test the target is T4, Alkaline ceramidase 3 (Mus musculus, UniProt Q9D099).
T4 sequence (Q9D099 whole entry): T1 sequence (whole entry)
The test is described as follows: Non-competitive inhibition of ACER3 in ASAH2-null mouse embryonic fibroblast lysate using RBM14C16 as substrate. It is filed as subcellular. The method in brief: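 Kinetics used ASAH2-null MEF lysate (25 μg) in 50 mM HEPES, 1 mM CaCl2, pH 9. RBM14C16 at 5, 10, 20 and 40 μM, with varied inhibitor amounts. Ki taken from the slopes of double-reciprocal regression lines at each inhibitor concentration. Four experiments in triplicate.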

In test [13] the target is T1, Alkaline ceramidase 3 (Mus musculus). The test is described as follows: Inhibition of ACER3 in ASAH2-null intact mouse embryonic fibroblast cell assessed as reduction in sphingosine level incubated for 3 hrs by LC-MS analysis. As to conditions: MEF. In short, it runs like this: as §4
In a further test the target is T5, Acid ceramidase (Homo sapiens, UniProt Q13510).
T5 sequence (Q13510 whole entry): T3 sequence (whole entry)
The test is described as §2. The class given is cell-based. In short, it runs like this:
as §3

In test [14] the target is T1, Alkaline ceramidase 3 (Mus musculus). The test is described as follows: Inhibition of ACER3 in ASAH2-null intact mouse embryonic fibroblast cell assessed as reduction in glucosylceramide level incubated for 3 hrs by LC-MS analysis. As to conditions: MEF. In short, it runs like this: as §4
Test [15] has the same target. The test is described as follows: Inhibition of ACER3 in ASAH2-null mouse embryonic fibroblast lysate using RBM14C16 fluorogenic substrate measured at pH 9 in presence of Ca2+ by fluorescence spectrophotometry. The class given is subcellular. As to conditions: MEF, time 3.0 hrs. In short, it runs like this: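 Lysate of ASAH2-null MEF (25 μg protein) in 50 mM HEPES, 1 mM CaCl2, pH 9, incubated 3 h at 37 °C with RBM14C16 and test compound. Stopped with MeOH, then NaIO4 in glycine-NaOH pH 10.6, 1 h at 37 °C in dark. Fluorescence read at ex 355/em 460 nm against enzyme-free blanks. Triplicates.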

The target is the same in test [16]. In words: Inhibition of ACER3 in ASAH2-null intact mouse embryonic fibroblast cell assessed as increase in total […] incubated for 3 hrs by LC-MS analysis. As to conditions: MEF. The method in brief: as §4

Turning to `CCCCCCCCCCCC/C=C/[C@@H](O)[C@@H](C)NC(=O)CCCCCCC`, the inhibition entry in test [1] and in test [2] was “inactive” throughout.

In the case of `CCCCCCCCCCCC/C=C/[C@@H](O)[C@@H](C)NC(=O)c1ccc(CCCCCCC)cc1`, the inhibition entry (in [1]; at Neutral ceramidase [4]; in test [5]; in [2]; in test [9]) was “inactive” throughout. Also, the inhibition entry (at Neutral ceramidase [3]; at Neutral ceramidase [7]; in test [8]; at Neutral ceramidase [10]) was “Active” each time. Further, at Neutral ceramidase [6], the Ki came to 0.8 µM.

As to `CCCCCCCCCCCC/C=C/[C@@H](O)[C@@H](C)NC(=O)c1ccc(OCCCOCOC)cc1`, the inhibition result in test [1], in test [2] and in test [8] was “Active” each time. Also, the values for the inhibition (against Neutral ceramidase [11]; on Neutral ceramidase [4]; in [15]) were 50%, “Dose-Dependent Effect” and “Dose-Dependent Effect”, respectively. For the same compound, the inhibition result (in [12]; in [13]; in test [14]; in [9]; at Neutral ceramidase [10]) was “inactive” each time. In addition, the Ki at Alkaline ceramidase 3 was 25.5 µM; at Neutral ceramidase [6], 5.4 µM. The compound further returned an IC50 on Acid ceramidase of more than 200 µM. In addition, the fold change (FC) in test [16] stood at 1.5.

On to `CCCCCCCCCCCC/C=C/[C@@H](O)[C@@H](C)NC(=O)c1ccc(OCCCCOCOC)cc1`, for which the inhibition result in test [1] and in [2] was “Active” throughout. In addition, the inhibition result in [12], in test [13], in [14] and in test [9] was “inactive” in each case. The same compound returned an inhibition constant Ki on Alkaline ceramidase 3 of 34.4 µM. For the same compound, the concentration for half-maximal inhibition (IC50) at Acid ceramidase was more than 200 µM. Further, in test [15], the inhibition result was “Dose-Dependent Effect”. Moreover, the fold change (FC) in test [16] came to 1.5.

As usually defined, the inhibition is the share of the control response that was lost under treatment. As a reminder, the Ki is a dissociation constant, usually derived from enzyme kinetics or from competition with a known ligand. The IC50 is the concentration at which inhibition is half-maximal. Low readings indicate greater potency in that assay, high ones weaker potency in that assay.

The values above are taken from ChEMBL document CHEMBL4813974 (Eur J Med Chem, 2021).
